In ChEMBL document CHEMBL1145590, “Discovery and initial SAR of arylsulfonylpiperazine inhibitors of 11beta-hydroxysteroid dehydrogenase type 1 (11beta-HSD1)” (Bioorg Med Chem Lett, 2008):

What was measured:
[1] = biological target: 11-beta-hydroxysteroid dehydrogenase 1 (Mus musculus, UniProt P50172); test: Inhibition of mouse recombinant 11beta-HSD1 assessed as conversion of [3H]cortisone to [3H]cortisol by SPA assay
[2] = biological target: T1, 11-beta-hydroxysteroid dehydrogenase 1 (Homo sapiens, UniProt P28845)
T1 sequence (P28845 whole entry): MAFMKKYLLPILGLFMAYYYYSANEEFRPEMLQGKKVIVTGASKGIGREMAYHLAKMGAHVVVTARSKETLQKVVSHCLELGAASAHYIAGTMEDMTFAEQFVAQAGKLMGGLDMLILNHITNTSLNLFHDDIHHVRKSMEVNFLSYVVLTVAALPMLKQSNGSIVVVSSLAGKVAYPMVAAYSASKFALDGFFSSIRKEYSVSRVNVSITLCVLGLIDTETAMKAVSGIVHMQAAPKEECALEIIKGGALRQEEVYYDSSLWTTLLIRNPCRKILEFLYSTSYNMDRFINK

[3] = biological target: T1, 11-beta-hydroxysteroid dehydrogenase 1; remark: listed apart in the source
[4] = Metabolic stability in human liver microsomes after 10 mins; format: ADME, Microsome; conditions: read-out: Stability
Procedure, shortened: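 Test compound incubated with human liver microsomes. Percent parent remaining measured at 10 min.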

[5] = Oral bioavailability in rat; format: ADME, organism-based; conditions: in vivo
[6] = Clearance in rat; format: ADME, organism-based; conditions: in vivo
[7] = biological target: T2, 11-beta-hydroxysteroid dehydrogenase type 2 (Homo sapiens, UniProt P80365); test: Inhibition of 11beta-HSD2
T2 sequence (P80365 whole entry): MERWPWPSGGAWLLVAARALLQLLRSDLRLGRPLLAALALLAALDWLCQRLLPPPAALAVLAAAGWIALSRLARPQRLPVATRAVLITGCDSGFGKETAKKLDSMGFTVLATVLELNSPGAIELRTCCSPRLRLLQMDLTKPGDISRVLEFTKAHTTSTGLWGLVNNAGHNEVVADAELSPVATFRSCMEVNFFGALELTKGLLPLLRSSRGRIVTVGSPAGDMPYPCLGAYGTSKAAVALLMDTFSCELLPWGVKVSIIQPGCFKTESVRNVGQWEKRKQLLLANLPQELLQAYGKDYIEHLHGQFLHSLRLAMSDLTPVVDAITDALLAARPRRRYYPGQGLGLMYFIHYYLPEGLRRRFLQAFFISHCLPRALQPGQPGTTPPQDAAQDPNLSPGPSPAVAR

11-beta-hydroxysteroid dehydrogenase 1 (Mus musculus, UniProt P50172), sequence (P50172 whole entry): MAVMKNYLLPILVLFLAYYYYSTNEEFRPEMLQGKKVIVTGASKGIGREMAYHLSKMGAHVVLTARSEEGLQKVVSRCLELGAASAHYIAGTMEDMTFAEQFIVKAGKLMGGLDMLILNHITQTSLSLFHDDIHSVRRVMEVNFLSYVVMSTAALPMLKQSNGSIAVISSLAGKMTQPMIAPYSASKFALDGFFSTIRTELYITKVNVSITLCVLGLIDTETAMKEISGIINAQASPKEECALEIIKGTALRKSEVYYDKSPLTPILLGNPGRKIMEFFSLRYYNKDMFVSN

Row | Compound | IC50 [1] | IC50 [2] | IC50 [3] | remaining at 10 min [4] | bioavailability [5] | clearance [6] | IC50 [7]
1 | FC(F)(F)c1cccnc1N1CCN(Cc2ccccc2)CC1 | > 1000 nM | 1930 nM | 550 nM |  |  |  | 
2 | CC(C)(C)c1ccc(S(=O)(=O)N2CCN(c3ccc([N+](=O)[O-])cc3)CC2)cc1 | 161 nM | 247 nM | 10 nM | 90% | 7% | 16.7 mL/min/kg | 
3 | O=S(=O)(c1ccc2ccccc2c1)N1CCN(c2ncccc2C(F)(F)F)CC1 | 11 nM |  |  |  |  |  | 
4 | O=S(=O)(c1cccc(C(F)(F)F)c1)N1CCN(c2ncccc2C(F)(F)F)CC1 | 53 nM | > 1000 nM | 64 nM |  |  |  | 
5 | C[C@H]1CN(c2ncccc2C(F)(F)F)CCN1S(=O)(=O)c1ccc(C(C)(C)C)cc1 | 17 nM | 569 nM | 9 nM |  |  |  | 
6 | O=C(c1ccccc1)N1CCN(c2ncccc2C(F)(F)F)CC1 | > 1000 nM | > 1000 nM | 262 nM |  |  |  | 
7 | CCC1CN(c2ncccc2C(F)(F)F)CCN1S(=O)(=O)c1ccc(C(C)(C)C)cc1 (stereo not given) | 6 nM | > 1000 nM | 17 nM |  |  |  | 
8 | CC1CN(c2ncccc2C(F)(F)F)CCN1S(=O)(=O)c1ccc(C(C)(C)C)cc1 (stereo not given) | 4 nM | 632 nM | 9 nM |  |  |  | 
9 | O=S(=O)(c1cccc2ccccc12)N1CCN(c2ncccc2C(F)(F)F)CC1 | 80 nM | 329 nM | 13 nM |  |  |  | 
10 | CC(C)(C)c1ccc(S(=O)(=O)N2CCN(c3ccccc3F)CC2)cc1 | 98 nM | > 1000 nM | 106 nM |  |  |  | 
11 | C[C@@H]1CN(c2ncccc2C(F)(F)F)CCN1S(=O)(=O)c1ccc(C(C)(C)C)cc1 | 4 nM | 762 nM | 11 nM |  |  |  | 

Results, then the compound that gave them:

Row | IC50 [1] | IC50 [2] | IC50 [3] | remaining at 10 min [4] | bioavailability [5] | clearance [6] | IC50 [7] | Compound
12 | 32 nM | 461 nM | 16 nM |  |  |  | > 10000 nM | Cc1ccc(S(=O)(=O)N2CCN(c3ncccc3C(F)(F)F)CC2)cc1
13 | 53 nM | 510 nM | 18 nM |  |  |  |  | CCc1ccc(S(=O)(=O)N2CCN(c3ncccc3C(F)(F)F)CC2)cc1
14 | 311 nM | 922 nM | 37 nM |  |  |  |  | O=[N+]([O-])c1ccc(S(=O)(=O)N2CCN(c3ncccc3C(F)(F)F)CC2)cc1
15 |  |  |  | 61% |  |  |  | CC(C)(C)c1ccc(S(=O)(=O)N2CCN(c3ncccc3C(F)(F)F)CC2)cc1
16 | 122 nM | 724 nM | 45 nM |  |  |  |  | O=S(=O)(c1ccccc1)N1CCN(c2ncccc2C(F)(F)F)CC1
17 | > 1000 nM | > 1000 nM | > 1000 nM |  |  |  |  | Cc1ccc(S(=O)(=O)N2CCN(c3ccccn3)CC2)cc1
18 | 240 nM | > 1000 nM | 152 nM |  |  |  |  | Cc1ccc(S(=O)(=O)N2CCN(c3ncccc3C)CC2)cc1
19 | 146 nM | > 1000 nM | 117 nM |  |  |  |  | Cc1ccc(S(=O)(=O)N2CCN(c3ncccc3Cl)CC2)cc1
20 |  | > 1000 nM | 628 nM |  |  |  |  | Cc1ccc(S(=O)(=O)N2CCN(c3ncccc3C#N)CC2)cc1
21 | 32 nM | 456 nM | 19 nM |  |  |  |  | COc1ccc(S(=O)(=O)N2CCN(c3ncccc3C(F)(F)F)CC2)cc1
22 | 546 nM | 978 nM | 50 nM |  |  |  |  | N#Cc1ccc(S(=O)(=O)N2CCN(c3ncccc3C(F)(F)F)CC2)cc1
